Measurements as given in ChEMBL document CHEMBL1765082, “Aminothiazolomorphinans with mixed κ and μ opioid activity” (J Med Chem, 2011).
Calls of active or inactive are those of the source. No cut-off for these calls is given here.

What was measured:
Mu-type opioid receptor [1] = biological target: T1, Mu-type opioid receptor (Homo sapiens, UniProt P35372); experiment: Agonist activity at human mu opioid receptor expressed in CHO cells assessed as [35S]GTPgammaS binding by scintillation counting; assay type: functional, cell-based
Mu-type opioid receptor [2] = biological target: T1, Mu-type opioid receptor; experiment: Agonist activity at human mu opioid receptor expressed in CHO cells assessed as [35S]GTPgammaS binding by scintillation counting relative to control; assay type: functional, cell-based
Procedure, shortened: (§1)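 Membranes from CHO cells stably expressing human κ (15 μg protein/tube) or μ (7.5 μg protein/tube) opioid receptor, grown in DMEM with 10% FBS at 37 °C, 5% CO2. Twelve agonist concentrations were incubated 60 min at 30 °C in 50 mM Tris-HCl, 3 mM MgCl2, 100 mM NaCl, 0.2 mM EGTA, pH 7.4, with 3 μM GDP and [35S]GTPγS. Filtration, then scintillation counting. Stimulation expressed as percent over basal; ≥3 experiments in triplicate.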

[3] = biological target: T2, Kappa-type opioid receptor (Homo sapiens, UniProt P41145); experiment: Antagonist activity at human kappa opioid receptor expressed in CHO cells assessed as […] in U50488-induced [35S]GTPgammaS binding by scintillation counting; assay type: functional, cell-based
[4] = biological target: T2, Kappa-type opioid receptor; experiment: Displacement of [3H]U69593 from human kappa opioid receptor expressed in CHO cells after 60 mins by scintillation counting; assay type: cell-based
Homo sapiens [5] = species: Homo sapiens; experiment: Selectivity ratio of Ki for human delta opioid receptor to Ki for human kappa opioid receptor
[6] = biological target: T2, Kappa-type opioid receptor; experiment: Agonist activity at human kappa opioid receptor expressed in CHO cells assessed as [35S]GTPgammaS binding by scintillation counting; assay type: functional, cell-based
[7] = biological target: Delta-type opioid receptor (Homo sapiens, UniProt P41143); experiment: Displacement of [3H]Naltrindole from human delta opioid receptor expressed in CHO cells after 3 hrs by scintillation counting; assay type: cell-based
Procedure, shortened: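 Membranes from CHO cells expressing human κ, μ or δ opioid receptor were incubated with 12 compound concentrations and a receptor-selective radioligand at 25 °C in 50 mM Tris-HCl, pH 7.5. […] Nonspecific binding was defined with 10 μM naloxone. Ki reported as mean ± SEM, three experiments in triplicate.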

Mu-type opioid receptor [8] = biological target: T1, Mu-type opioid receptor; experiment: Displacement of [3H]DAMGO from human mu opioid receptor expressed in CHO cells after 60 mins by scintillation counting; assay type: cell-based
[9] = biological target: T2, Kappa-type opioid receptor; experiment: Agonist activity at human kappa opioid receptor expressed in CHO cells assessed as [35S]GTPgammaS binding by scintillation counting relative to control; assay type: functional, cell-based; procedure, shortened: as §1
Mu-type opioid receptor [10] = biological target: T1, Mu-type opioid receptor; experiment: Antagonist activity at human mu opioid receptor expressed in CHO cells assessed as inhibition of DAMGO-induced [35S]GTPgammaS binding at 10 uM by scintillation counting; assay type: functional, cell-based
Homo sapiens [11] = species: Homo sapiens; experiment: Selectivity ratio of Ki for human mu opioid receptor to Ki for human kappa opioid receptor
Mu-type opioid receptor [12] = biological target: T1, Mu-type opioid receptor; conditions: cho
Mu-type opioid receptor [13] = biological target: T1, Mu-type opioid receptor

Delta-type opioid receptor, sequence (P41143 whole entry): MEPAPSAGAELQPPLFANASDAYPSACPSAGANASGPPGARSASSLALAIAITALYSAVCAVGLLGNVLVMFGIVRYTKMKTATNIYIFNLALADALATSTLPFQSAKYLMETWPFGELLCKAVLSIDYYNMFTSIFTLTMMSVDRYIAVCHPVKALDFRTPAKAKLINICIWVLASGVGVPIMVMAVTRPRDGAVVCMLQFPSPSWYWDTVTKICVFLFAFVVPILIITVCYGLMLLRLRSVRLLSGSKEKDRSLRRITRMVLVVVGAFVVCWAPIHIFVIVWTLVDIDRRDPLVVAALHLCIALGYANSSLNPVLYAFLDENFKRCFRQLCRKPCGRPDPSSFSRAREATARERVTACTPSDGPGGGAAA
T1 sequence (P35372 whole entry): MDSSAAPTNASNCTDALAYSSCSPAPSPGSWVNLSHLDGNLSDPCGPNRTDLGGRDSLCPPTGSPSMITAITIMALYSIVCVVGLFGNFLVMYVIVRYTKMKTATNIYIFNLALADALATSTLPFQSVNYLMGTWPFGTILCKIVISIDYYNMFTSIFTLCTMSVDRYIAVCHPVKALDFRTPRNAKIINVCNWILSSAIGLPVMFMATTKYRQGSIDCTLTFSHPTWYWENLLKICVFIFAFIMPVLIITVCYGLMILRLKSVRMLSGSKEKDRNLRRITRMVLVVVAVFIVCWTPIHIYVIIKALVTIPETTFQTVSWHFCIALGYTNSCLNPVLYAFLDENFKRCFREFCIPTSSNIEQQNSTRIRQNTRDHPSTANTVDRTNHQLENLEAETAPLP
T2 sequence (P41145 whole entry): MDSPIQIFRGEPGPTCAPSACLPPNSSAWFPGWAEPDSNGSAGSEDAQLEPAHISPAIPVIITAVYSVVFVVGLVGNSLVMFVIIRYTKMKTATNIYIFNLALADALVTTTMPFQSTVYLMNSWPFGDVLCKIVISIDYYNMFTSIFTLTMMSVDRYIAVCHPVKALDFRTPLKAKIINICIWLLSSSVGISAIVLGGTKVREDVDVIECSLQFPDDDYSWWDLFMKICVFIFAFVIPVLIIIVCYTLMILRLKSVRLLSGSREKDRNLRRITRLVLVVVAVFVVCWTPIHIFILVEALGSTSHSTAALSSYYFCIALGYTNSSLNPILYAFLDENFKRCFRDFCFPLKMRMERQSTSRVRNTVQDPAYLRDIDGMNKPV

Compound | EC50 (Mu-type opioid receptor [1]) | Emax (Mu-type opioid receptor [2]) | Activity [3] | Ki [4] | Ratio Ki (Homo sapiens [5]) | EC50 [6] | Ki [7] | Ki (Mu-type opioid receptor [8]) | Emax [9] | inhibition (Mu-type opioid receptor [10]) | Ratio Ki (Homo sapiens [11]) | IC50 (Mu-type opioid receptor [12]) | IC50 (Mu-type opioid receptor [13])
Nc1nc2cc3c(cc2s1)C[C@@H]1[C@@H]2CCCC[C@]32CCN1CCCF | 130 nM | 65% | inactive | 0.3 nM | 180 | 32 nM | 54 nM | 2.7 nM | 100% | 40% | 9 |  | 
Nc1nc2cc3c(cc2o1)[C@@]12CCCC[C@H]1[C@@H](C3)N(CC1CC1)CC2 |  |  |  |  | > 192 |  |  |  |  |  | 3 |  | 
CCN(C(C)=O)c1nc2cc3c(cc2s1)C[C@@H]1[C@@H]2CCCC[C@]32CCN1CC1CC1 |  |  |  | 13 nM | 57 |  | 740 nM | 86 nM |  |  | 4 |  | 
CCCNc1nc2cc3c(cc2s1)C[C@@H]1[C@@H]2CCCC[C@]32CCN1CCCF |  |  |  | 5.8 nM | 21 |  | 120 nM | 24 nM |  |  | 4 |  | 
c1ccc(Nc2nc3cc4c(cc3s2)C[C@@H]2[C@@H]3CCCC[C@]43CCN2CC2CC2)cc1 |  |  |  | 21 nM | 7 |  | 140 nM | 180 nM |  |  | 9 |  | 
CCNc1nc2cc3c(cc2s1)C[C@@H]1[C@@H]2CCCC[C@]32CCN1CC1CC1 |  |  | inactive | 0.151 nM |  |  | 43 nM | 4.7 nM | 190% |  |  | Not Active | 
CCNc1nc2cc3c(cc2s1)C[C@@H]1[C@@H]2CCCC[C@]32CCN1CC1CCC1 |  |  |  | 3.7 nM | 25 |  | 91 nM | 1.1 nM |  |  | 0.3 |  | 
CCNC(=S)Nc1nc2cc3c(cc2s1)C[C@@H]1[C@@H]2CCCC[C@]32CCN1CC1CC1 |  |  |  | 18 nM | 8 |  | 150 nM | 130 nM |  |  | 7 |  | 
CNc1nc2cc3c(cc2s1)C[C@@H]1[C@@H]2CCCC[C@]32CCN1CCCF |  |  | inactive | 0.71 nM |  |  | 50 nM | 7.4 nM | 170% |  |  | Not Active | 
CNc1nc2cc3c(cc2s1)C[C@@H]1[C@@H]2CCCC[C@]32CCN1CC1CC1 | 47 nM |  | inactive | 0.066 nM |  | 14 nM | 25 nM | 3 nM | 82% |  |  | Not Active | 
CC(=O)N(C)c1nc2cc3c(cc2s1)C[C@@H]1[C@@H]2CCCC[C@]32CCN1CC1CC1 |  |  |  | 6.9 nM | 160 |  | 1100 nM | 110 nM |  |  | 16 |  | 
c1ccc(Nc2nc3cc4c(cc3s2)C[C@@H]2[C@@H]3CCCC[C@]43CCN2CC2CC2)nc1 |  |  |  | 95 nM |  |  | > 10000 nM | 610 nM |  |  | 6 |  | 
Nc1nc2cc3c(cc2s1)C[C@@H]1[C@@H]2CCCC[C@]32CCN1CC1CCC1 | > 1000 nM |  | inactive |  | 290 |  |  |  |  |  | 9 |  | 85 nM
CN(C)c1nc2cc3c(cc2s1)C[C@@H]1[C@@H]2CCCC[C@]32CCN1CCCF |  |  |  | 11 nM | 38 |  | 420 nM | 76 nM |  |  | 7 |  | 
Nc1nc2cc3c(cc2s1)C[C@@H]1[C@@H]2CCCC[C@]32CCN1CC1CC1 |  |  | inactive |  | 590 |  |  |  |  |  | 30 | Not Active | 
Oc1ccc2c(c1)[C@@]13CCCC[C@H]1[C@@H](C2)N(CC1CC1)CC3 |  |  | inactive |  |  |  |  |  |  |  |  |  | 
CC(=O)Nc1nc2cc3c(cc2s1)C[C@@H]1[C@@H]2CCCC[C@]32CCN1CC1CC1 |  |  |  | 13 nM | 58 |  | 750 nM | 57 nM |  |  | 4 |  | 
Oc1cccc(CNc2nc3cc4c(cc3s2)C[C@@H]2[C@@H]3CCCC[C@]43CCN2CC2CC2)c1 |  |  |  | 3.5 nM | 8 |  | 29 nM | 9.9 nM |  |  | 3 |  | 
CN(C)c1nc2cc3c(cc2s1)C[C@@H]1[C@@H]2CCCC[C@]32CCN1CC1CC1 | 140 nM | 57% | inactive | 0.45 nM | 140 | 46 nM | 65 nM | 10 nM | 110% | 40% | 22 |  | 
FC(F)(F)CNc1nc2cc3c(cc2s1)C[C@@H]1[C@@H]2CCCC[C@]32CCN1CC1CC1 |  |  | inactive | 0.84 nM | 210 | 120 nM | 180 nM | 21 nM | 120% |  | 25 |  | 
CN1CC[C@]23CCCC[C@H]2[C@H]1Cc1cc2sc(N)nc2cc13 |  |  |  |  | 30 |  |  |  |  |  | 0.17 |  | 
CC(=O)Nc1nc2cc3c(cc2s1)C[C@@H]1[C@@H]2CCCC[C@]32CCN1CCCF |  |  |  | 1.2 nM | 180 |  | 220 nM | 15 nM |  |  | 13 |  | 
c1ccc(CNc2nc3cc4c(cc3s2)C[C@@H]2[C@@H]3CCCC[C@]43CCN2CC2CC2)cc1 |  |  |  | 2.1 nM | 20 |  | 41 nM | 10 nM |  |  | 5 |  | 
Nc1nc2cc3c(cc2s1)C[C@@H]1[C@@H]2CCCC[C@]32CCN1C[C@@H]1CCCO1 | 71 nM | 120% | inactive | 0.83 nM | 67 | 14 nM | 56 nM | 2.4 nM | 190% |  | 3 | Not Active | 
CCCNc1nc2cc3c(cc2s1)C[C@@H]1[C@@H]2CCCC[C@]32CCN1CC1CC1 |  |  |  | 1.6 nM | 49 |  | 79 nM | 17 nM |  |  | 11 |  | 
CCNc1nc2cc3c(cc2s1)C[C@@H]1[C@@H]2CCCC[C@]32CCN1CCCF | 240 nM |  | inactive | 0.94 nM |  | 89 nM | 76 nM | 4 nM | 150% |  |  | Not Active | 
CNc1nc2cc3c(cc2s1)C[C@@H]1[C@@H]2CCCC[C@]32CCN1CC1CCC1 |  |  |  | 2.4 nM | 20 |  | 47 nM | 1.8 nM |  |  | 1 |  | 
COc1cccc(CNc2nc3cc4c(cc3s2)C[C@@H]2[C@@H]3CCCC[C@]43CCN2CC2CC2)c1 |  |  |  | 4.8 nM | 7 |  | 34 nM | 9.1 nM |  |  | 2 |  | 
